Measured values pooled from the literature.
Protocols differ between the studies behind these lines.
Target: Cytochrome P450 2D6 (CYP2D6, Homo sapiens, UniProt P10635)
Effect on: enzyme activity
Action: inhibitor

| SMILES | technique | host | sample | time | pH | IC50 [nM] |
| --- | --- | --- | --- | --- | --- | --- |
| Nc1nc(N)c2nc(CNc3cccc4ccccc34)cnc2n1 | luciferase | – | – | – | – | 832 |
| COc1ccc2cc3[n+](cc2c1OC)CCc1cc2c(cc1-3)OCO2 | – | – | – | – | – | 600 |
| C=CC(=O)Nc1cc(Nc2nccc(Nc3cc(Cl)c(F)cc3C(C)(C)O)n2)c(OC)cc1N1CC[C@@H](N(C)C)C1 | – | human | liver microsomes | – | – | 6300 |
| CCc1cc(/C(C)=N/OCc2ccc(C3CCCCC3)c(C(F)(F)F)c2)ccc1CN1CC(C(=O)O)C1 | – | human | liver microsomes | 20 min | – | > 1100 |
| Nc1nc(N)c2nc(CNc3ccc(C(=O)NCCc4ccccc4)cc3)cnc2n1 | luciferase | – | – | – | – | 10500 |
| Cc1ccc2nc(-c3ccccc3)c(CNc3ccc(F)cc3)n2c1 | – | – | – | – | – | 2300 |
| O=c1c(O)c(-c2ccc(O)c(O)c2)oc2cc(O)cc(O)c12 | fluorescence | – | – | – | pH 7.4 | 650 |
| C[C@H]1CN(c2n[nH]c3nc(N[C@H]4CC[C@H](NS(=O)(=O)CCC(F)(F)F)CC4)ncc23)CCO1 | – | – | – | – | – | > 100000 |
| COc1ccc2c(Cc3ccccc3F)c3[n+](cc2c1OC)CCc1cc2c(cc1-3)OCO2 | – | – | – | – | – | 200 |
| N#C[C@H](C[C@@H]1CCCNC1=O)NC(=O)[C@H](CC1CC1)NC(=O)c1cc2cccc(Cl)c2[nH]1 | – | human | liver microsomes | – | – | 50700 |
| Fc1ccc(Nc2c(-c3ccccn3)nc3ccc(C4CC4)cn23)cc1 | – | – | – | – | – | 1500 |
| Cc1coc([C@H]2C[C@H]3[C@@H](C)SC(N)=N[C@@]3(c3ccc(F)cc3F)CO2)n1 | – | human | liver microsomes | – | pH 7.4 | > 30000 |
